Common to all, as to conditions: stereoisomer not certain
Experiment [1] addresses T1, OR3A1 (Homo sapiens) (UniProt P47881).
T1 sequence (whole entry): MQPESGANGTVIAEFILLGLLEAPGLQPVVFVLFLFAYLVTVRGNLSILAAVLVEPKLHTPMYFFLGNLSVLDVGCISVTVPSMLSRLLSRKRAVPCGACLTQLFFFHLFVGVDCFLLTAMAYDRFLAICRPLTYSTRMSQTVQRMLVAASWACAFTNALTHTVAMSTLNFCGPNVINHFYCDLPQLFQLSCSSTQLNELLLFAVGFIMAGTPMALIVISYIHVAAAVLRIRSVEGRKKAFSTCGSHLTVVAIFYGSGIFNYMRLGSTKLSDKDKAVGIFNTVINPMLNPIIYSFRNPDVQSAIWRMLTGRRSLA
Summed up: (§1)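 Whether a receptor–molecule pair is responsive (active) rests on the original authors' judgment that its measured signal was statistically different from baseline. Pairs without that judgment are non-responsive (inactive). Sources used varied assay methods, commonly transient luciferase assays in mammalian cell lines.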

For experiment [2], the target named is T2, OR2W3 (Homo sapiens) (UniProt Q7Z3T1).
T2 sequence (whole entry): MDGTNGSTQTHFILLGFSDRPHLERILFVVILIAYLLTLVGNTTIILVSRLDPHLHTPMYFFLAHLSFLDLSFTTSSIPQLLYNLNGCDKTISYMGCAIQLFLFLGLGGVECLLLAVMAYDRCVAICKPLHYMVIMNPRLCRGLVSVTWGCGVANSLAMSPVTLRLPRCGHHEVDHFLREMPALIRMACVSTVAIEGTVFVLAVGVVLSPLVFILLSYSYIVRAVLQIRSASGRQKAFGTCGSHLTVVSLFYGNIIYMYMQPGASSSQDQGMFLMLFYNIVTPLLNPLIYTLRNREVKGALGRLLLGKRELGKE
The procedure, abridged: as §1

The target in experiment [3] is T3, OR2W5P (Homo sapiens) (UniProt A6NFC9).
T3 sequence (whole entry): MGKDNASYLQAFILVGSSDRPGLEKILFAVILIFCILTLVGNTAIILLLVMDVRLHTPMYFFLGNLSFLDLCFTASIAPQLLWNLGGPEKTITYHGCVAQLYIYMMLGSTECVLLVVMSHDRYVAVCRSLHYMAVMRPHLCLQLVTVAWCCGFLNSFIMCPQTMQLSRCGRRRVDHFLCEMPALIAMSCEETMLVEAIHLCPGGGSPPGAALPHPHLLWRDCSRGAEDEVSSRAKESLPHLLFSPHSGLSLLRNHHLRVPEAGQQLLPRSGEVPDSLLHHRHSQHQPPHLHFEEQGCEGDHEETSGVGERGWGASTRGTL
The procedure, abridged: as §1

Experiment [4] deals with T4, OR2Y1 (Homo sapiens) (UniProt Q8NGV0).
T4 sequence (whole entry): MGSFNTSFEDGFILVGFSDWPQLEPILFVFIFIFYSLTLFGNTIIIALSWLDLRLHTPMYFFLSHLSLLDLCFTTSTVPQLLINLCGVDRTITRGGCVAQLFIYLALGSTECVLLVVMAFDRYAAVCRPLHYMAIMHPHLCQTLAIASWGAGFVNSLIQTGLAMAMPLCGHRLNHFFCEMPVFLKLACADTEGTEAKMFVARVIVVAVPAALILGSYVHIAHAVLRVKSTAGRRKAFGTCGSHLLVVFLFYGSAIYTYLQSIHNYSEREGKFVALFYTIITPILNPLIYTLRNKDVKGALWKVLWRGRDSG
The procedure, abridged: as §1

The test system of experiment [5] is T5, OR2Y1.
T5 sequence (whole entry): T4 sequence (whole entry) with V200L
Summed up: as §1

Experiment [6] concerns the target T6, OR2Z1 (Homo sapiens) (UniProt Q8NG97).
T6 sequence (whole entry): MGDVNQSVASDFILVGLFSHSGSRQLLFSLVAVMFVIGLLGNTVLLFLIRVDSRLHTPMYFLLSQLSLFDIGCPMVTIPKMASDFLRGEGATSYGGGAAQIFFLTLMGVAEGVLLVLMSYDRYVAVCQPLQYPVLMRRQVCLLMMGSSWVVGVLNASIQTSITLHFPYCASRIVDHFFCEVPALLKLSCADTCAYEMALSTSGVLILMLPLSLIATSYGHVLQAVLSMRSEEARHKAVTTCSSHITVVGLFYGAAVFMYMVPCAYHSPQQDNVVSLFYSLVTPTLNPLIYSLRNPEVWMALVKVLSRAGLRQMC
The procedure, abridged: as §1

Experiment [7] has as its system T7, OR3A1.
T7 sequence (whole entry): T1 sequence (whole entry) with R125Q
Summed up:
as §1

Experiment [8] concerns the target T8, OR3A2 (Homo sapiens) (UniProt P47893).
T8 sequence (whole entry): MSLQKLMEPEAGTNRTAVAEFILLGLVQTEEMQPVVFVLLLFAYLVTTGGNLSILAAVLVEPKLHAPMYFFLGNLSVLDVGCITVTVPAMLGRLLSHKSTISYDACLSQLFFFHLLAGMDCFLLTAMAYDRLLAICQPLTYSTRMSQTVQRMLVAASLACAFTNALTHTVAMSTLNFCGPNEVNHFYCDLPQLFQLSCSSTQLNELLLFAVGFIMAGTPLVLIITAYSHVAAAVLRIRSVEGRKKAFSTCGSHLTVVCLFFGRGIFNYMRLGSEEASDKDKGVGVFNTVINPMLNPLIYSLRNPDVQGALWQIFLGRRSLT
Summed up: as §1

The subject of experiment [9] is T9, OR3A2 R317K.
T9 sequence (whole entry): T8 sequence (whole entry) with R317K
The procedure, abridged:
as §1

The target of experiment [10] is T10, OR3A3 (Homo sapiens) (UniProt P47888).
T10 sequence (whole entry): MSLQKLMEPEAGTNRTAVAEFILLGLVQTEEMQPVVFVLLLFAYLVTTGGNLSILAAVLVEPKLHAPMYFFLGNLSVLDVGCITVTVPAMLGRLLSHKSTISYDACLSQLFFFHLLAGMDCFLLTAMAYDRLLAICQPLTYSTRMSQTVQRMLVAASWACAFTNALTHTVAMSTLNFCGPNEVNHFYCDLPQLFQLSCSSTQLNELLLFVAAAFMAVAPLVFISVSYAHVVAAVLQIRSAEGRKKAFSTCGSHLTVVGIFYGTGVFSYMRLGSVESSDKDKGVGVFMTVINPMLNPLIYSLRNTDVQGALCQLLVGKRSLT
Summed up:
as §1

In experiment [11] the test system is T11, OR3A3 T48I L132F.
T11 sequence (whole entry): T10 sequence (whole entry) with T48I, L132F
Summed up:
as §1

In experiment [12] the target is OR4A15 (Homo sapiens) (UniProt Q8NGL6). The procedure, abridged:
as §1

For experiment [13], the target named is T12, OR4A16 (Homo sapiens) (UniProt Q8NH70).
T12 sequence (whole entry): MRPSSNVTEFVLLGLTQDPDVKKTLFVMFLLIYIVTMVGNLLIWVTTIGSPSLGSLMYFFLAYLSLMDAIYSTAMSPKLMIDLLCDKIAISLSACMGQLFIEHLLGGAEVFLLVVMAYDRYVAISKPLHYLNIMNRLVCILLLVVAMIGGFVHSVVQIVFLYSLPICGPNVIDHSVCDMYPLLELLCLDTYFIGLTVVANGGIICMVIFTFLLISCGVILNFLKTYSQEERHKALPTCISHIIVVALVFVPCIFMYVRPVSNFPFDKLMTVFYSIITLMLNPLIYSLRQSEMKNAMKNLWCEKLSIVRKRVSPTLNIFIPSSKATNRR
The procedure, abridged:
as §1

The target of experiment [14] is T13, OR4A47 (Homo sapiens) (UniProt Q6IF82).
T13 sequence (whole entry): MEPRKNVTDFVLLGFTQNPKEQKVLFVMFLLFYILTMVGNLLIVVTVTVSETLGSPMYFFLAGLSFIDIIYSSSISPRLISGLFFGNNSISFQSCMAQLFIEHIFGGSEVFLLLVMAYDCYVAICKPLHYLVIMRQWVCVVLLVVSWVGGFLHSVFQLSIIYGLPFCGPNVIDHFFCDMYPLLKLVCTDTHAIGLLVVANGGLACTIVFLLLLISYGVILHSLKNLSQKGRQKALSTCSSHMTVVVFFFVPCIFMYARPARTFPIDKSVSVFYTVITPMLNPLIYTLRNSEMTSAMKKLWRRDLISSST
Summed up: as §1

Experiment [15] deals with T14, OR4A5 (Homo sapiens) (UniProt Q8NH83).
T14 sequence (whole entry): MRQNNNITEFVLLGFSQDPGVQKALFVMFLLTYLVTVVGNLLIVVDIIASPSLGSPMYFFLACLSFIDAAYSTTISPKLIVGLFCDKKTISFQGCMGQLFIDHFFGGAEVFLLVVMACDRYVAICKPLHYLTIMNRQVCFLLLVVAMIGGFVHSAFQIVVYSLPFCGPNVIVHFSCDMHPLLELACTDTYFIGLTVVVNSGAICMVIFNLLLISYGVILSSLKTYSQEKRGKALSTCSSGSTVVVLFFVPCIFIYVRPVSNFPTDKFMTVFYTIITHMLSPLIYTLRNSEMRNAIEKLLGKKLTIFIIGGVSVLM
The procedure, abridged: as §1

Experiment [16] addresses T15, OR4B1 (Homo sapiens) (UniProt Q8NGF8).
T15 sequence (whole entry): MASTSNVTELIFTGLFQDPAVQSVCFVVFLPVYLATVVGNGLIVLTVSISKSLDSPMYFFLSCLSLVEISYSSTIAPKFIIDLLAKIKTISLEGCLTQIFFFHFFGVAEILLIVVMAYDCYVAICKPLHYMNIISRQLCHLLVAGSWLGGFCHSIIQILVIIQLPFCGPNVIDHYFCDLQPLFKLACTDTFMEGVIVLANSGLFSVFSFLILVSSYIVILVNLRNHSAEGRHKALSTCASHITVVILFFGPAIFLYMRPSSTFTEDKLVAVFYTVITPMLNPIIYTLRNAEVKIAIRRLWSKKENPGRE
The procedure, abridged: as §1

Experiment [17] deals with T16, OR4C11 (Homo sapiens) (UniProt Q6IEV9).
T16 sequence (whole entry): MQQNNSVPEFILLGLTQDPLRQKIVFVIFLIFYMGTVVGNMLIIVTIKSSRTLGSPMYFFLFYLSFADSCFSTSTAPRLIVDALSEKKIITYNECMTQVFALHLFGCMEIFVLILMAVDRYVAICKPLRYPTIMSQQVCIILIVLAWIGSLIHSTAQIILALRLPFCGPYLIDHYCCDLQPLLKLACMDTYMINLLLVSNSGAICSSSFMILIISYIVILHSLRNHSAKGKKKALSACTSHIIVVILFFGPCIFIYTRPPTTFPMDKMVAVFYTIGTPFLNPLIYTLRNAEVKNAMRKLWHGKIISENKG
The procedure, abridged:
as §1

The target of experiment [18] is OR4C12 (Homo sapiens) (UniProt Q96R67). Summed up:
as §1

Experiment [19] has as its target OR4A8 (Homo sapiens) (UniProt P0C604). The procedure, abridged:
as §1

Numbering of substitutions follows the chain as printed.

The text below walks through data of the M2OR odorant receptor database.

OR4C12 (Homo sapiens), sequence (Q96R67 whole entry): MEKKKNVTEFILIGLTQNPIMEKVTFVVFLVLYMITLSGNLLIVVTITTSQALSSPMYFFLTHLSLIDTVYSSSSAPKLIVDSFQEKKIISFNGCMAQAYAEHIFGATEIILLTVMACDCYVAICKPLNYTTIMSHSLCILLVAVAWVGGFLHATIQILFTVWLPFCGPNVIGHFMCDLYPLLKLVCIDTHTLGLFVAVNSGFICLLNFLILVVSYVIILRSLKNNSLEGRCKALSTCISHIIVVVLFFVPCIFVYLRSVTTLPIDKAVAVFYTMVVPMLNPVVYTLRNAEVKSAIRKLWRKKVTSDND
OR4A15 (Homo sapiens), sequence (Q8NGL6 whole entry): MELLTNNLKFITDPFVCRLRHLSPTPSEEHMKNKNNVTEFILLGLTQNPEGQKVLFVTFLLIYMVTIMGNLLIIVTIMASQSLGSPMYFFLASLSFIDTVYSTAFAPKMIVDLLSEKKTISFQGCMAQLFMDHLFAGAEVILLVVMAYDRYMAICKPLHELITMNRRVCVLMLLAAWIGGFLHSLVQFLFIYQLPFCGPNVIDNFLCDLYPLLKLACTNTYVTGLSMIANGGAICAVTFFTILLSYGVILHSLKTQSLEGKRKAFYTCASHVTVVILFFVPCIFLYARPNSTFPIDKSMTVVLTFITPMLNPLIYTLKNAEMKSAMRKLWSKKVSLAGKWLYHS
OR4A8 (Homo sapiens), sequence (P0C604 whole entry): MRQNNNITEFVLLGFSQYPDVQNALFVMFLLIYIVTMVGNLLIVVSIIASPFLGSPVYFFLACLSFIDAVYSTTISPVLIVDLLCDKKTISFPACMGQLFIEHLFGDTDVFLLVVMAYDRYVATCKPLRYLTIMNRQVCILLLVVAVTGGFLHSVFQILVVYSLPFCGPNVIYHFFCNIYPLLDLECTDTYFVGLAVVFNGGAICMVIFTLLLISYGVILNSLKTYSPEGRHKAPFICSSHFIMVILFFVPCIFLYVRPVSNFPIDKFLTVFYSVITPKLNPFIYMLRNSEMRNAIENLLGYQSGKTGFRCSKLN

For `CCCCCCCC(=O)OCCCCCC`, the “odorant receptor agonist call” value in experiment [1] was “inactive”.
In the case of `CC(CC=O)c1ccccc1` (stereo not given), the “odorant receptor agonist call” value in [1] was “active”.
On to `CC1=C(O)C(=O)OC1C` (stereo not given), for which the “odorant receptor agonist call” value in experiment [2], in [3], in experiment [4], in [5], in [6] and in experiment [1] was “inactive” each time. Besides, the “odorant receptor agonist call” value in experiment [7], in [8], in experiment [9], in experiment [10], in [11] and in [12] was “inactive” throughout. Further, the “odorant receptor agonist call” value in experiment [13], in [14], in experiment [15], in experiment [16], in experiment [17] and in [18] was “inactive” in each case.
Turning to `CC(C=O)Cc1ccc(C(C)(C)C)cc1` (stereo not given), the “odorant receptor agonist call” value in [2] is “inactive”. For the same compound, the “odorant receptor agonist call” value in experiment [1] is “active”.
Take `CC1CCCCCCCCCCCCC(=O)C1` (stereo not given): the “odorant receptor agonist call” value in experiment [2], in experiment [4], in [6], in experiment [1], in experiment [8] and in experiment [10] was “inactive” in each case. The “odorant receptor agonist call” value in experiment [12], in [13], in [14], in [15], in experiment [19] and in experiment [16] was “inactive” in each case. Besides, the “odorant receptor agonist call” value in [17] and in [18] was “inactive” throughout.
For `C=C(C)C1CC=C(C)CC1` (stereo not given), in experiment [2], the “odorant receptor agonist call” value is “inactive”.
Regarding `CC(=O)c1c(C)c([N+](=O)[O-])c(C(C)(C)C)c([N+](=O)[O-])c1C`, the “odorant receptor agonist call” value in experiment [2], in experiment [4], in experiment [6], in experiment [1], in [8] and in [10] was “inactive” in each case. For the same compound, the “odorant receptor agonist call” value in experiment [12], in experiment [13], in experiment [14], in experiment [15], in [19] and in experiment [16] was “inactive” in each case. Moreover, the “odorant receptor agonist call” value in [17] and in [18] was “inactive” throughout.
On to `CC1=CC(=O)CC(C(C)C)C1` (stereo not given), for which, in [1], the “odorant receptor agonist call” value was “active”.
On to `CCCCCCCCCC(C)C=O` (stereo not given), for which the “odorant receptor agonist call” value in [1] was “inactive”.
For `CC(C=O)=Cc1ccccc1`, the “odorant receptor agonist call” value in experiment [1] is “inactive”.
Same read-out and setting: the value for `CC(=O)OCc1ccc2c(c1)OCO2` was “inactive”.
